Compound activity deposited in PubChem by Broad Institute.
RAD54 inh = inhibitors of human RAD54 branch migration. 360,000 compounds, 0.14% hits. AID 602329. Q92698. RAD54 Holliday junction branch migration, FAM/BHQ fluorescence. inhibition, % at 10.4 µM;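 active = mean normalized replicate activity at least 40 and at least half of replicates scoring 40 or more; inconclusive = only one of the two criteria met; inactive = mean below 40 and under half of replicates reaching 40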;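 note: inhibitors cause a drop in the FAM fluorescence signal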
Target sequence (Q92698 whole entry, looked up): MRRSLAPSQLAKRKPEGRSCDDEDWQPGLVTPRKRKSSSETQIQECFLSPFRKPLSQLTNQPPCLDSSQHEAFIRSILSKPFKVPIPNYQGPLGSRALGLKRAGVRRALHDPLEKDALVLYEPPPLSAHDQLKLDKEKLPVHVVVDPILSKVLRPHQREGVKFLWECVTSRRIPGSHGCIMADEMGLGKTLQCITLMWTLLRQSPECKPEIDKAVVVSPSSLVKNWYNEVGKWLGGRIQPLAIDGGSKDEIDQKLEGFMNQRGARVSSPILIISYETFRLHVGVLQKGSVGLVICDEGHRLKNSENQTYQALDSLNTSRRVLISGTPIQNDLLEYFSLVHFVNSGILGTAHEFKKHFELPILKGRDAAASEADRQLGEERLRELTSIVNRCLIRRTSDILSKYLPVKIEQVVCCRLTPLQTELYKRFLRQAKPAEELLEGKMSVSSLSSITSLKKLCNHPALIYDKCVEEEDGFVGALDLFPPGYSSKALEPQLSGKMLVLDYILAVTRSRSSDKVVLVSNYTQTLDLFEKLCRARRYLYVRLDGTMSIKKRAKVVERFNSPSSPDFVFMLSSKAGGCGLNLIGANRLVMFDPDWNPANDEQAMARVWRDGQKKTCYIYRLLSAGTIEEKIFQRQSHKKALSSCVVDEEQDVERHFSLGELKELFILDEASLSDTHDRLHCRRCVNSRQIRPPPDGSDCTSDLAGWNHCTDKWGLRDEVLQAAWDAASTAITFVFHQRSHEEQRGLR
INS-1E GSIS act = GLuc luminescence reporter in INS-1E cells, primary screen for activators of glucose-dependent secretion of insulin; INS-1E GLuc reporter insulin secretion, 2-3 h; activation, % at 16.6 µM; 370,000 compounds, 0.61% hits; AID 743287;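 active = lowest replicate activation of at least 40%, so every replicate reaches that level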
rRNA inh HTS = selective bacterial rRNA inhibition in E. coli. 350,000 compounds, 1.6% hits. AID 720706. GFP signal change (wild-type ribosome), % (test concentration not listed). E. coli WT GFP vs humanized-ribosome RFP mutants, fluorescence, 24 h; stronger effect = lower value; DMSO median 0, no signal -100;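 active = significant combined selectivity score with lowered wild-type GFP, culture density cut under 30%, mutant RFP and density less affected; inactive = any of these conditions unmet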
RAD52 anneal inh = inhibitors of human RAD52 DNA annealing; recombinant RAD52 DNA annealing, FRET fluorescence; inhibition, % at 18.7 µM; 360,000 compounds, 0.46% hits; AID 651710;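 active = every replicate showing at least 50% inhibition; inconclusive = mean inhibition at least 50% but not in every replicate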
MLL AF4-AF9 inh = inhibitors of human MLL-AF4/AF9 interaction; P42568; AlphaScreen, biotin-AF4 peptide binding to FLAG-AF9; inhibition, % at 10 µM; 350,000 compounds, 0.47% hits; AID 651704;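 active = every replicate reaching a set inhibition limit, whatever the replicate mean, cut at about 25% in these data; inconclusive = mean inhibition reaches that limit but some replicates miss it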
E-sel inducer = induces E-selectin expression in human endothelial cells; HUVEC E-selectin immunofluorescence imaging; normalized: neutral wells 0, TNF-alpha wells 100; activation, % at 7.58 µM; 260,000 compounds, 0.37% hits; AID 686992;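 active = mean E-selectin-positive cell signal at least 10% of the positive control, reached in at least 60% of replicates, without over 20% cell loss; inconclusive = no rule given, readout overlaps actives, possibly toxicity-flagged; inactive = the rest, including those meeting only one limit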
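Test system: HUVEC | Signal: Immunofluorescence imaging | Read-out: Percent E-selectin-positive cells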
Large screens that a line does not name were inactive; ! = not confirmed by another sample. This is a sample that favours compounds with a hit; in the whole collection about 2.6% have one here.

CCc1nnc(NC(=O)CSc2nnc3nc(C)cc(C)n23)s1	INS-1E GSIS act 43 (no result: E-sel inducer)
O=C1c2ccccc2NC(c2ccc(-c3ccc(F)cc3)o2)N1O (centres undefined)	none
CCC(=O)N1CC2(C1)[C@@H](c1ccccc1)[C@@H](CO)N2Cc1ccccc1OC	none (no result: RAD54 inh)
CC(C)C(=O)Nc1ccc2c(c1)C(=O)N(C)[C@@H]1CC[C@H](CC(=O)N[C@H](C)c3ccccc3)O[C@@H]1CO2	none (no result: RAD52 anneal inh, MLL AF4-AF9 inh)
COc1ccc(CCCC(=O)N/N=C\c2cccs2)cc1	rRNA inh HTS -23 (no result: RAD54 inh)
Cc1ccc(/C=N/Nc2ncc(Cl)cc2Cl)s1	rRNA inh HTS -22.0 (no result: RAD54 inh, E-sel inducer)
C[C@H](CO)N1C[C@H](C)[C@@H](CN(C)C(=O)CCCN(C)C)OCCCC[C@H](C)Oc2ccc(NS(=O)(=O)c3ccccc3)cc2C1=O	none
Cc1onc(-c2ccccc2)c1-c1nnc(-c2ccccc2C(F)(F)F)o1	rRNA inh HTS -19.9
CCN(C(=O)CSc1ncccn1)c1cccc2ccccc12	INS-1E GSIS act 48
NS(=O)(=O)c1cccc(NC(=O)Nc2ccc(Cl)cc2)c1	rRNA inh HTS -31.4
O=C(Nc1ccc(Oc2cccc(C(F)(F)F)c2)nc1)c1cccs1	rRNA inh HTS -44
O=C(Nc1cc(F)ccc1F)N[C@H]1C=C[C@@H](CC(=O)N2CCc3ccccc3C2)O[C@H]1CO	none
C[C@@H]1CN([C@H](C)CO)C(=O)c2cc(NC(=O)CCCN(C)C)ccc2O[C@@H]1CN(C)CC1CCCCC1	none
CO[C@H]1CN(C)C(=O)c2cc(C#N)ccc2OC[C@H]2O[C@H](CC[C@H]2OC)CCN(C)C(=O)[C@@H]1C	none
O=[N+]([O-])c1c(NCCCO)cc(Sc2nc3ccccc3s2)c2nonc12	INS-1E GSIS act 133.8 (no result: MLL AF4-AF9 inh, E-sel inducer)
O=[N+]([O-])c1cccc(N=Nc2ccc(O)cc2O)c1	rRNA inh HTS -21.0
COc1ccc(N2CCN(CC(=O)c3ccccc3)CC2)cc1	MLL AF4-AF9 inh 31
CC(C)C#Cc1ccc([C@@H]2[C@H]3CN(C(=O)c4ccc(F)cc4)CCCCN3[C@H]2CO)cc1	none
COc1ccc(CCNC(=O)COC(=O)c2ccc(C)s2)cc1	none
O=C(NCc1ccc(F)cc1)C(c1ccco1)N(C(=O)c1csnn1)C1CC1 (centres undefined)	none (no result: rRNA inh HTS, E-sel inducer)
CCN(CC)c1ccc(/C=C(\C#N)C(N)=S)cc1	rRNA inh HTS -22.5 (no result: RAD54 inh)
O=[N+]([O-])c1cc(C(F)(F)F)cc([N+](=O)[O-])c1NCCNC(=S)Nc1cccc(F)c1	rRNA inh HTS -25 (no result: RAD54 inh, MLL AF4-AF9 inh)
CCCNC(=O)N1C[C@H](C)[C@H](OC)CN(C)C(=O)c2ccc(NC(=O)C3CCC3)cc2OC[C@H]1C	none
O=C(NNC(=O)c1cc(-c2ccc(Cl)cc2)nc2ccccc12)c1csc(N2CCOCC2)n1	none (no result: RAD54 inh)
CCN(CC)c1ccc2nc3ccc(N)cc3[n+](-c3ccccc3)c2c1	RAD54 inh 85, MLL AF4-AF9 inh 50, E-sel inducer 92
CCc1ccc(OCC(=O)O/N=C(\N)c2ccccn2)cc1	rRNA inh HTS -22
Cc1ccc(NCC(=O)N/N=C/c2cccc(Br)c2)cc1	rRNA inh HTS -23
CC(=O)Oc1c(C(C)C)cc(N(C(C)=O)c2ccccc2)cc1C(C)C	rRNA inh HTS -22 (no result: RAD54 inh)
COCCCN(C(=S)Nc1cc(Cl)cc(Cl)c1)C(C)c1ccccn1 (centres undefined)	rRNA inh HTS -39.3 (no result: E-sel inducer)
C[C@@H]1CN([C@H](C)CO)C(=O)c2cccc(NC(=O)c3cnccn3)c2O[C@H]1CN(C)S(=O)(=O)c1ccc(F)cc1	none (no result: RAD54 inh)
CCc1ccc(CNC(=O)C2CCC(=O)N2C2CCCCC2)cc1 (centres undefined)	none (no result: rRNA inh HTS, RAD52 anneal inh, MLL AF4-AF9 inh, E-sel inducer)
COc1ccc(-c2ccc3c(c2)[C@H]2[C@H](CCN2S(=O)(=O)c2ccccc2C)[C@H](CO)N3)cc1	none (no result: RAD52 anneal inh, MLL AF4-AF9 inh)
COc1ccc(NC(=O)N(C)C[C@H]2OCCCC[C@@H](C)Oc3ccc(NC(=O)Nc4ccccc4)cc3C(=O)N([C@@H](C)CO)C[C@H]2C)cc1	none
COc1ccc(C(=O)OCc2c(-c3ccccc3)ncc3ccccc23)cc1	none
O=C(CN1C(=O)CCC1=O)Nc1cccc2c1C(=O)NC2=O	INS-1E GSIS act 41 (no result: RAD54 inh)
COc1ccc(CN(C)C[C@@H]2OCCCC[C@@H](C)Oc3ccc(NS(=O)(=O)c4c(C)noc4C)cc3C(=O)N([C@H](C)CO)C[C@@H]2C)cc1	none (no result: RAD52 anneal inh, MLL AF4-AF9 inh)
CCCC#Cc1ccc2c(c1)O[C@@H](CN(C)C(=O)c1ccccn1)[C@@H](C)CN([C@H](C)CO)S2(=O)=O	none
C[C@@H]1CN([C@@H](C)CO)C(=O)c2cc(NC(=O)CCC(F)(F)F)ccc2O[C@H]1CN(C)C(=O)Nc1ccc(C(F)(F)F)cc1	none
C[C@@H]1CN([C@H](C)CO)C(=O)c2cc(NC(=O)c3ccncc3)ccc2O[C@@H](C)CCCCO[C@@H]1CN(C)Cc1ccc(C(=O)O)cc1	RAD52 anneal inh 99.7
COCC(C)n1c(SCc2cc(=O)n3cc(C)ccc3n2)nc2ccccc2c1=O (centres undefined)	rRNA inh HTS -27 (no result: E-sel inducer)
O=C(c1ccccc1)N1CC2(C1)[C@@H](c1ccccc1)[C@@H](CO)N2Cc1cccnc1	none (no result: RAD54 inh, RAD52 anneal inh, MLL AF4-AF9 inh, E-sel inducer)
CN(CC(=O)Nc1ccc(Cl)cc1)CC(=O)Nc1cc(Cl)ccc1C#N	rRNA inh HTS -38.2 (no result: E-sel inducer)
Oc1ccc(Cc2ccccc2)c2cccnc12	MLL AF4-AF9 inh 57
Cc1cc(/C=N/n2cnnc2)c(C)n1-c1ccc(Cl)cc1	none (no result: RAD54 inh, rRNA inh HTS, RAD52 anneal inh, MLL AF4-AF9 inh)
CCN(CC)CCC#CC(O)(c1ccccc1)C1CCCCC1 (centres undefined)	none (no result: RAD54 inh, E-sel inducer)
COc1ccc(N/C=C(\[N+](=O)[O-])S(=O)(=O)c2ccccc2)cc1	none
CN1C(=O)c2cc(NC(=O)c3ccc(C(F)(F)F)cc3)ccc2OC[C@@H]2O[C@H](CC(=O)O)CC[C@@H]21	none
CCCNC(=O)[C@H]1[C@H](CO)[C@H]2Cn3c(ccc(C4=CCCCC4)c3=O)[C@@H]1N2	none
O=C(c1ccco1)N(CCCN1CCOCC1)c1nc(-c2ccc(F)cc2)cs1	rRNA inh HTS -33.0 (no result: E-sel inducer)
CCOc1ccc2nc(NC(=O)C34CC5CC(CC(NC(C)=O)(C5)C3)C4)sc2c1	rRNA inh HTS -33
C[C@@H]1CN([C@@H](C)CO)C(=O)c2cccc(NC(=O)Nc3ccc4c(c3)OCO4)c2O[C@H]1CN(C)Cc1ccc(Oc2ccccc2)cc1	none
